From ChEMBL document CHEMBL1137287, “Peptidyl-urea based inhibitors of soluble epoxide hydrolases” (Bioorg Med Chem Lett, 2006)

What was measured:
[1] = Solubility in sodium phosphate buffer at pH 7.4; type: physicochemical
Procedure, shortened: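 Solubility measured in sodium phosphate buffer, 100 mM, pH 7.4, following a previously described procedure.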

[2] = target: T1, Bifunctional epoxide hydrolase 2 (Mus musculus, UniProt P34914); assay: Inhibition of mouse recombinant soluble Epoxide hydrolase
T1 sequence (P34914 whole entry): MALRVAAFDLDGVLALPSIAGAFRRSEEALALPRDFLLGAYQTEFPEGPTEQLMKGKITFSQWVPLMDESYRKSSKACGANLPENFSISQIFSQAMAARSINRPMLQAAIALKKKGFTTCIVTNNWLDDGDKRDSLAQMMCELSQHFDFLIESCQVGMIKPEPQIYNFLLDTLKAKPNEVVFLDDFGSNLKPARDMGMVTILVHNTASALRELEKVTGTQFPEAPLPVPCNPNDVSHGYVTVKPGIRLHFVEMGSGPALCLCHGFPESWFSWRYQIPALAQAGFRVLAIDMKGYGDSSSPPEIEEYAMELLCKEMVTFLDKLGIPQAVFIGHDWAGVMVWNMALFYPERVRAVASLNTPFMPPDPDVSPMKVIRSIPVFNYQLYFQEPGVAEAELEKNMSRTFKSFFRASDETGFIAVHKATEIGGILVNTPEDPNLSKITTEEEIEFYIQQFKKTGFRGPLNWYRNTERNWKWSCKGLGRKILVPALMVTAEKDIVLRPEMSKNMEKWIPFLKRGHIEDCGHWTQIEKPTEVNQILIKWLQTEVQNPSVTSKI

[3] = target: T2, Bifunctional epoxide hydrolase 2 (Homo sapiens, UniProt P34913); assay: Inhibition of human recombinant soluble Epoxide hydrolase
T2 sequence (P34913 whole entry): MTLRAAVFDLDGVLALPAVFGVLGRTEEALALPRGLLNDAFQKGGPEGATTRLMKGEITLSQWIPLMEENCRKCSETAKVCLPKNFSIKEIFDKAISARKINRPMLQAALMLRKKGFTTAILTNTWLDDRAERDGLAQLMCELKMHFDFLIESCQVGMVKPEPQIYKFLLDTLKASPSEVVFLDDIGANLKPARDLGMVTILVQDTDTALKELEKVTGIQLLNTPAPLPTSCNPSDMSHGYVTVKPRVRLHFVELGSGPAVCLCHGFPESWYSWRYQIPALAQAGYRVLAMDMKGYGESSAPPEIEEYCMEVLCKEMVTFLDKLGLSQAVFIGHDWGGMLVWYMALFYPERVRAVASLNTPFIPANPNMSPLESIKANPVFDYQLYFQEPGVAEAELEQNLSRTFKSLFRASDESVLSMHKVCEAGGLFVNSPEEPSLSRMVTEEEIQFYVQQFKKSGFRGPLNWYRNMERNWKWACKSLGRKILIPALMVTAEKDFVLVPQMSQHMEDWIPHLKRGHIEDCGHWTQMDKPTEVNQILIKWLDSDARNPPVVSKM

| Structure (SMILES) | solubility [1] [µM] | IC50 [2] [µM] | IC50 [3] [µM] |
| --- | --- | --- | --- |
| O=C(CCCNC(=O)NC12CC3CC(CC(C3)C1)C2)N[C@@H](Cc1c[nH]c2ccccc12)C(=O)O | > 500 | 8.4 | – |
| O=C(CCCCCNC(=O)NC1CCCCC1)N[C@@H](Cc1ccccc1)C(=O)N[C@@H](Cc1ccccc1)C(=O)O | > 500 | – | 0.1 |
| CC(C)[C@H](NC(=O)CCCCCNC(=O)NC1CCCCC1)C(=O)O | > 500 | 0.56 | 41 |
| O=C(O)C[C@H](NC(=O)CCCNC(=O)NC12CC3CC(CC(C3)C1)C2)C(=O)O | > 500 | > 100 | – |
| CC(C)[C@H](NC(=O)CNC(=O)NC1CCCCC1)C(=O)O | > 500 | > 100 | > 100 |
| O=C(O)CCCCCNC(=O)NC1CCCCC1 | – | 24 | > 100 |
| CC(C)C[C@H](NC(=O)CCCCCNC(=O)NC12CC3CC(CC(C3)C1)C2)C(=O)O | > 500 | – | > 100 |
| O=C(CCCCCNC(=O)NC1CCCCC1)N[C@@H](Cc1ccccc1)C(=O)O (stereo in doubt; form 1) | – | 0.15 | 2.7 |
| O=C(CCCCCNC(=O)NC1CCCCC1)N[C@@H](Cc1ccccc1)C(=O)N[C@@H](Cc1cnc[nH]1)C(=O)O | > 500 | – | 5.5 |
| CCC(C)[C@H](NC(=O)CCCCCNC(=O)NC12CC3CC(CC(C3)C1)C2)C(=O)O (some centres undefined) | > 500 | – | > 100 |
| O=C(NCCCC(=O)N1CCC[C@H]1C(=O)O)NC12CC3CC(CC(C3)C1)C2 | > 500 | 82 | – |
| O=C(O)CCCNC(=O)NC1CCCCC1 | – | 1.9 | 36 |
| O=C(O)CC[C@H](NC(=O)CCCNC(=O)NC1CCCCC1)C(=O)O | > 500 | 1.7 | 24 |
| CC(C)C[C@H](NC(=O)CCCNC(=O)NC12CC3CC(CC(C3)C1)C2)C(=O)O | > 500 | 15 | – |
| CC(C)C[C@H](NC(=O)[C@H](Cc1ccccc1)NC(=O)CCCCCNC(=O)NC1CCCCC1)C(=O)O | > 500 | – | 0.88 |
| CC(C)[C@H](NC(=O)CCCCCNC(=O)NC12CC3CC(CC(C3)C1)C2)C(=O)O | > 500 | – | 55 |
| O=C(NCCCCCC(=O)N1CCC[C@H]1C(=O)O)NC12CC3CC(CC(C3)C1)C2 | > 500 | – | > 100 |
| C[C@H](NC(=O)CCCNC(=O)NC12CC3CC(CC(C3)C1)C2)C(=O)O | > 500 | > 100 | – |
| O=C(O)CC[C@H](NC(=O)CCCCCNC(=O)NC12CC3CC(CC(C3)C1)C2)C(=O)O | > 500 | – | > 100 |
| O=C(CCCNC(=O)NC12CC3CC(CC(C3)C1)C2)N[C@@H](CO)C(=O)O | – | 47 | – |
| CC(C)[C@H](NC(=O)CCCNC(=O)NC12CC3CC(CC(C3)C1)C2)C(=O)O | > 500 | 30 | – |

| Structure (SMILES) | solubility [1] [µM] | IC50 [2] [µM] | IC50 [3] [µM] |
| --- | --- | --- | --- |
| CSCC[C@H](NC(=O)CCCCCNC(=O)NC12CC3CC(CC(C3)C1)C2)C(=O)O | > 500 | – | > 100 |
| O=C(O)CC[C@H](NC(=O)[C@H](Cc1ccccc1)NC(=O)CCCCCNC(=O)NC1CCCCC1)C(=O)O | > 500 | – | > 100 |
| NC(N)=NCCC[C@H](NC(=O)CNC(=O)NC1CCCCC1)C(=O)O | > 500 | > 100 | > 100 |
| N=C(N)NCCC[C@H](NC(=O)[C@H](Cc1ccccc1)NC(=O)CCCCCNC(=O)NC1CCCCC1)C(=O)O | > 500 | – | 2.1 |
| O=C(O)C[C@H](NC(=O)[C@H](Cc1ccccc1)NC(=O)CCCCCNC(=O)NC1CCCCC1)C(=O)O | > 500 | – | > 100 |
| O=C(CCCNC(=O)NC12CC3CC(CC(C3)C1)C2)N[C@@H](Cc1cnc[nH]1)C(=O)O | > 500 | 0.05 | – |
| O=C(O)C[C@H](NC(=O)CCCCCNC(=O)NC12CC3CC(CC(C3)C1)C2)C(=O)O | > 500 | – | > 100 |
| CSCC[C@H](NC(=O)CCCNC(=O)NC12CC3CC(CC(C3)C1)C2)C(=O)O | > 500 | 4.8 | – |
| N=C(N)NCCC[C@H](NC(=O)CCCCCNC(=O)NC12CC3CC(CC(C3)C1)C2)C(=O)O | > 500 | – | > 100 |
| CC[C@H](C)[C@H](NC(=O)[C@H](Cc1ccccc1)NC(=O)CCCCCNC(=O)NC1CCCCC1)C(=O)O | > 500 | – | 0.13 |
| N=C(N)NCCC[C@H](NC(=O)CCCNC(=O)NC12CC3CC(CC(C3)C1)C2)C(=O)O | > 500 | 16 | – |
| CC(C)[C@H](NC(=O)CCCNC(=O)NC1CCCCC1)C(=O)O | > 500 | 1.4 | 17 |
| O=C(CCCCCNC(=O)NC12CC3CC(CC(C3)C1)C2)N[C@@H](Cc1cnc[nH]1)C(=O)O | > 500 | – | > 100 |
| O=C(O)CNC(=O)NC1CCCCC1 | – | > 100 | > 100 |
| O=C(O)CCCNC(=O)NC12CC3CC(CC(C3)C1)C2 | > 500 | > 100 | – |
| O=C(CCCCCNC(=O)NC12CC3CC(CC(C3)C1)C2)N[C@@H](Cc1ccc(O)cc1)C(=O)O | > 500 | – | 80 |
| CCC(C)[C@H](NC(=O)CCCNC(=O)NC12CC3CC(CC(C3)C1)C2)C(=O)O (some centres undefined) | > 500 | 1.3 | – |
| O=C(O)CCCCCNC(=O)NC12CC3CC(CC(C3)C1)C2 | – | – | > 100 |
| O=C(CCCNC(=O)NC12CC3CC(CC(C3)C1)C2)N[C@@H](Cc1ccc(O)cc1)C(=O)O | > 500 | 18 | – |
| O=C(CCCCCNC(=O)NC12CC3CC(CC(C3)C1)C2)N[C@@H](CO)C(=O)O | > 500 | – | > 100 |
| O=C(CCCCCNC(=O)NC1CCCCC1)N[C@@H](Cc1ccccc1)C(=O)O (stereo in doubt; form 2) | > 500 | – | 1 |

| Structure (SMILES) | solubility [1] [µM] | IC50 [2] [µM] | IC50 [3] [µM] |
| --- | --- | --- | --- |
| O=C(CCCNC(=O)NC12CC3CC(CC(C3)C1)C2)N[C@@H](Cc1ccccc1)C(=O)O | > 500 | 0.8 | – |
| COC(=O)CCCCCNC(=O)NC1CCCCC1 | – | 0.11 | 3.2 |
| O=C(CCCCCNC(=O)NC12CC3CC(CC(C3)C1)C2)N[C@@H](Cc1ccccc1)C(=O)O | > 500 | – | 2.7 |
| C[C@H](NC(=O)[C@H](Cc1ccccc1)NC(=O)CCCCCNC(=O)NC1CCCCC1)C(=O)O | > 500 | – | 0.26 |
| O=C(O)CNC(=O)CCCNC(=O)NC12CC3CC(CC(C3)C1)C2 | > 500 | > 100 | – |
| O=C(CCCCCNC(=O)NC1CCCCC1)N[C@@H](Cc1ccccc1)C(=O)N1CCC[C@H]1C(=O)O | > 500 | – | 0.1 |
| O=C(O)CNC(=O)[C@H](Cc1ccccc1)NC(=O)CCCCCNC(=O)NC1CCCCC1 | > 500 | – | 1.5 |
| O=C(O)CC[C@H](NC(=O)CCCNC(=O)NC12CC3CC(CC(C3)C1)C2)C(=O)O | > 500 | > 100 | – |
| O=C(CCCCCNC(=O)NC1CCCCC1)N[C@@H](Cc1ccccc1)C(=O)N[C@@H](CO)C(=O)O | > 500 | – | 2.4 |
| O=C(O)CNC(=O)CCCCCNC(=O)NC12CC3CC(CC(C3)C1)C2 | > 500 | – | > 100 |
| C[C@H](O)[C@H](NC(=O)[C@H](Cc1ccccc1)NC(=O)CCCCCNC(=O)NC1CCCCC1)C(=O)O | > 500 | – | 1.3 |
| O=C(CCCCCNC(=O)NC1CCCCC1)N[C@@H](Cc1ccccc1)C(=O)N[C@@H](Cc1ccc(O)cc1)C(=O)O | > 500 | – | 0.23 |
| COC(=O)CCCCCNC(=O)NC12CC3CC(CC(C3)C1)C2 | – | – | 1.8 |
| C[C@H](NC(=O)CCCCCNC(=O)NC12CC3CC(CC(C3)C1)C2)C(=O)O | > 500 | – | > 100 |
| CC(C)[C@H](NC(=O)[C@H](Cc1ccccc1)NC(=O)CCCCCNC(=O)NC1CCCCC1)C(=O)O | > 500 | – | 0.1 |
| O=C(CCCCCNC(=O)NC12CC3CC(CC(C3)C1)C2)N[C@@H](Cc1c[nH]c2ccccc12)C(=O)O | > 500 | – | 41 |
| CSCC[C@H](NC(=O)[C@H](Cc1ccccc1)NC(=O)CCCCCNC(=O)NC1CCCCC1)C(=O)O | > 500 | – | 0.87 |
| CC(O)[C@H](NC(=O)CCCCCNC(=O)NC12CC3CC(CC(C3)C1)C2)C(=O)O (some centres undefined) | > 500 | – | > 100 |
| O=C(CCCCCNC(=O)NC1CCCCC1)N[C@@H](Cc1ccccc1)C(=O)N[C@@H](Cc1c[nH]c2ccccc12)C(=O)O | > 500 | – | 0.1 |
